NR2E3 ag-1: NR2E3 (human) agonism. GST-NR2E3/biotin-RetCOR TR-FRET, 1536-well. inhibition of corepressor binding, % at 4.78 µM. 320,000 compounds, 0.12% hits;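 active means percent inhibition above the cutoff of mean plus 3 SD of all tested compounds, set per screening campaign, cut at about 20% in these data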;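 further: 0% = DMSO wells and 100% = biotin wells as full block of FRET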
Target sequence (Q9Y5X4 whole entry, looked up): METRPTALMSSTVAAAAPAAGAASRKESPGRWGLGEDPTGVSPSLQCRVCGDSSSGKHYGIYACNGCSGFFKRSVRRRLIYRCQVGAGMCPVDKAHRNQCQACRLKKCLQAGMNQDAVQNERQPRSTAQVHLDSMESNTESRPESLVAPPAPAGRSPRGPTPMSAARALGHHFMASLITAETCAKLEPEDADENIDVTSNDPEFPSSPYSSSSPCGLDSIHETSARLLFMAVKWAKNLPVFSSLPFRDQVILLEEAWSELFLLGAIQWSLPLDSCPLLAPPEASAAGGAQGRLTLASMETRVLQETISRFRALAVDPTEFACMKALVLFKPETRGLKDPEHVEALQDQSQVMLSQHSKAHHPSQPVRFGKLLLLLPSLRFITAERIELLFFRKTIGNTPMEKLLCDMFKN
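System: GST-NR2E3 and biotin-RetCOR proteins; probe or stimulus: 7 nM biotin-RetCOR; doses: compound at 4.8 µM, single dose; schedule: Compound–protein incubation for 5 h at 4 °C; detection: time-resolved FRET; read-out: percent inhibition; controls: biotin wells as high control, 0.6% DMSO wells as low control; format: 1536-well plates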
DAX1 inh-1: inhibits human nuclear receptor DAX1; HEK293 Gal4-DAX1 luciferase reporter, luminescence; P51843; inhibition, % at 6.75 µM; 340,000 compounds, 0.99% hits;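 active means inhibition above the mean over all tested compounds plus 3 SD, cut at about 4.2% in these data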;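 further: 0% = DAX1-transfected cells with DMSO and 100% = empty-vector control cells with DMSO; inhibition shows as a rise in luminescence from relieved DAX1 repression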
Target sequence (P51843 207-470 limits assumed): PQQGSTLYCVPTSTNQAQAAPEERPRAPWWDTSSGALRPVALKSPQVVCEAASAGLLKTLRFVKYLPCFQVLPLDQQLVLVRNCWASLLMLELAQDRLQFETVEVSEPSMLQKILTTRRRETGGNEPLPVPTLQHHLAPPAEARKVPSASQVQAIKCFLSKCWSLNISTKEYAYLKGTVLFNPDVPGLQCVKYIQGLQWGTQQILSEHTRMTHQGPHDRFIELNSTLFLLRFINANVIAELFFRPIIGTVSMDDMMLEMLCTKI
NR2E3 ag-2: agonists of human NR2E3 nuclear receptor; Q9Y5X4; CHO-S Gal4-NCOR/VP16-NR2E3 two-hybrid, luciferase; inhibition of corepressor binding, % at 3.98 µM; 360,000 compounds, 0.35% hits;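 active means inhibition above the mean of all tested compounds plus 3 SD, cut at about 70% in these data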;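 further: 0% = DMSO with NR2E3 transfected cells and 100% = cells lacking NR2E3 construct; higher means lower luciferase signal from less NR2E3 corepressor binding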
DAX1 inh-2: inhibitors of DAX1 repression of SF-1 activated StAR promoter. inhibition, % at 6.8 µM. HEK293T StAR-luciferase reporter, SF-1/DAX-1 repression relief. 370,000 compounds, 1.1% hits;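 active means inhibition above the mean over all tested compounds plus 3 SD, cut at about 3.6% in these data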;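 further: 0% = DAX-1 cells with DMSO and 100% = cells lacking DAX-1 with DMSO; higher inhibition means more luminescence from relief of DAX-1 repression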
GASC-1 inh: inhibitors of human GASC-1 (JMJD2C) demethylase. inhibition, % at 2.35 µM. Q9H3R0. GST-JMJD2C(1-420) H3K9me3 demethylation, DELFIA europium. 330,000 compounds, 0.069% hits;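 active means more than half of a compound's replicate wells show inhibition beyond 50%, single wells judged on their own value; inconclusive means some, but no more than half, of replicates pass 50% inhibition; inactive means no replicate passes 50% inhibition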;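 further: signal counts dimethyl H3K9 product captured on neutravidin plate; 0% = median of DMSO wells and 100% = 0.3 times that DMSO median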
SMARCA2 activ: SMARCA2 function activation, primary screen | MG213 cells, MMTV-luciferase reporter, dexamethasone, overnight | activation, % at 9.1 µM | 370,000 compounds, 1% hits | AID 652017; in the data active means activation above about 7.8%;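 further: 0% = vehicle wells and 100% = reference activator wells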
DAX1 inh confirm: NR0B1 (human) inhibition, confirmation. shares compounds with DAX1 inh-2. HEK293T StAR-promoter luciferase reporter, SF-1/DAX-1 repression. inhibition, % at 6.8 µM. 2,400 compounds, 87% hits;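 active means inhibition above the average of every tested compound plus 3 SD, cut at about 3.8% in these data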;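 further: 0% = DAX-1 cells with DMSO and 100% = no DAX-1 control cells with DMSO; active compounds raise luminescence by relieving repression of the StAR reporter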
SF1 AF2mut Luc: nonselective inhibitor or artifact in SF-1 mutant DAX1 counter-screen | shares compounds with DAX1 inh-2 | HEK293 StAR-luciferase, SF-1 AF2 mutant, luminescence | inhibition, % at 6.8 µM | 2,400 compounds, 78% hits | AID 652136;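 active means inhibition above the mean of all tested compounds plus 3 SD, cut at about 3% in these data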;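 further: 0% = DAX-1 transfected cells with DMSO and 100% = cells without DAX-1 with DMSO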
* hit, by the source's call. Rows were chosen to be rich in hits. Some 3.2% of all compounds tested hit in one or more screens of this group.

What do the screens show for `COc1ccc(-c2cc(=NC(CC(C)C)C(=O)O)c3cc(C)ccc3o2)cc1` (stereo not given)?
NR2E3 ag-1: -6; DAX1 inh-1: 3; NR2E3 ag-2: -154; DAX1 inh-2: 5.2*; GASC-1 inh: -2; SMARCA2 activ: 6; DAX1 inh confirm: 4.5*; SF1 AF2mut Luc: 5.2*

How did O=C(NCCc1ccccc1)c1ccc(Sc2ccccc2Cl)c([N+](=O)[O-])c1 do in these assays?
DAX1 inh-2: -1; SMARCA2 activ: 3

What do the screens show for `CC(C)N(C(=O)[C@H]1C[C@H](CC(=O)NCCN2CCOCC2)C(=O)N2CCc3c([nH]c4ccc(Cl)cc34)[C@]12C)C(C)C`?
DAX1 inh-1: -1; NR2E3 ag-2: 21; DAX1 inh-2: 5.5*; SMARCA2 activ: -4; DAX1 inh confirm: 0; SF1 AF2mut Luc: 0

What do the screens show for `Cc1cccc(C)c1-n1nnnc1C(c1ccccc1OC(F)(F)F)N1CCN(C/C=C/c2ccccc2)CC1` (stereo not given)?
NR2E3 ag-2: 23; DAX1 inh-2: 4.7*; SMARCA2 activ: -6; DAX1 inh confirm: -3; SF1 AF2mut Luc: -1

Results for CCOC(=O)c1sc(NC(=O)Nc2ccccc2Cl)cc1C ?
NR2E3 ag-1: 1; DAX1 inh-1: 0; NR2E3 ag-2: -220; DAX1 inh-2: 7.8*; GASC-1 inh: -1; SMARCA2 activ: 1; DAX1 inh confirm: 14*; SF1 AF2mut Luc: 7.5*

Results for COc1cccc(NC(=O)N2CCc3nc(NCc4cccc(Oc5ccccc5)c4)ncc3C2)c1 ?
NR2E3 ag-2: 37; DAX1 inh-2: -1; SMARCA2 activ: 1

Results for CCCC(C)C(=O)NC1CCCCN(Cc2ccccc2C)C1=O (stereo not given) ?
DAX1 inh-2: 0; SMARCA2 activ: 0

What do the screens show for `CCOC(=O)c1c(C)[nH]c(N=Nc2cccc(OC)c2)c1C`?
NR2E3 ag-1: 0; DAX1 inh-1: 3; NR2E3 ag-2: -165; DAX1 inh-2: 4.9*; GASC-1 inh: -8; SMARCA2 activ: 0; DAX1 inh confirm: 16*; SF1 AF2mut Luc: 8.0*

Results for COC(=O)CCNC(=O)c1ccc2nc(Cc3ccc(OC)cc3)oc2c1 ?
NR2E3 ag-1: -1; DAX1 inh-1: -1; NR2E3 ag-2: 7; DAX1 inh-2: 0; GASC-1 inh: 5; SMARCA2 activ: -4

What do the screens show for `CC1(C)C[C@H]2C3=CCC4[C@@]5(C)CC[C@H](O[C@@H]6O[C@H](C(=O)O)[C@@H](O)[C@H](O)[C@H]6O)[C@@](C)(CO)C5CC[C@@]4(C)[C@]3(C)C[C@H](O)[C@@]2(CO)[C@@H](O)[C@@H]1O` (stereo not given in full)?
DAX1 inh-1: 0; NR2E3 ag-2: -4; DAX1 inh-2: 0; GASC-1 inh: 3; SMARCA2 activ: 2

Results for O=C(NCCc1c[nH]c2ccccc12)OCc1cn(Cc2c(F)cccc2F)nn1 ?
DAX1 inh-2: 0; SMARCA2 activ: 1

How did Cc1noc(C)c1C(=O)Nc1nc2ccc(F)cc2s1 do in these assays?
NR2E3 ag-1: 1; DAX1 inh-1: 2; NR2E3 ag-2: -125; DAX1 inh-2: 8.9*; GASC-1 inh: -2; SMARCA2 activ: 6; DAX1 inh confirm: 9.8*; SF1 AF2mut Luc: 5.3*

What do the screens show for `CC1CCN(c2ccc(C(=O)O)cc2NS(=O)(=O)c2ccc(Cl)s2)CC1`?
DAX1 inh-2: 0; SMARCA2 activ: -5

Results for COc1ccc2c(c1)CNC2CS(=O)(=O)NC1CCCC1 (stereo not given) ?
DAX1 inh-2: -1; SMARCA2 activ: -1

What do the screens show for `C=CCN(C(=O)c1oc2c(Cl)cc(C)cc2c1C)C1CCS(=O)(=O)C1` (stereo not given)?
NR2E3 ag-1: -1; DAX1 inh-1: 1; NR2E3 ag-2: -142; DAX1 inh-2: 5.2*; GASC-1 inh: -23; SMARCA2 activ: 4; DAX1 inh confirm: 6.1*; SF1 AF2mut Luc: 4.0*

Results for COC(=O)c1ccc(NC(=O)C(=O)c2cccn2C)cc1 ?
NR2E3 ag-1: -3; DAX1 inh-1: -3; NR2E3 ag-2: -131; DAX1 inh-2: 6.9*; GASC-1 inh: 2; SMARCA2 activ: 7; DAX1 inh confirm: 15*; SF1 AF2mut Luc: 7.3*

Results for CC(C)(c1ccccc1)c1ccc(OCc2ccc(C(=O)O)o2)cc1 ?
DAX1 inh-1: 2; NR2E3 ag-2: -116; DAX1 inh-2: 11*; SMARCA2 activ: 4; DAX1 inh confirm: 5.3*; SF1 AF2mut Luc: 4.9*

How did O=C(Nc1nccs1)c1csc([C@H]2C[C@H](O)[C@@H](CO)O2)n1 do in these assays?
NR2E3 ag-2: -77; DAX1 inh-2: 4.9*; SMARCA2 activ: -2; DAX1 inh confirm: 5.9*; SF1 AF2mut Luc: 3.0*

How did Cc1ccc(N/C=C/C(=O)c2cccs2)cc1 do in these assays?
NR2E3 ag-1: -1; DAX1 inh-1: -4; NR2E3 ag-2: -104; DAX1 inh-2: 8.3*; GASC-1 inh: -2; SMARCA2 activ: 4; DAX1 inh confirm: 6.3*; SF1 AF2mut Luc: 2

What do the screens show for `O=C(O)c1cnc2ccccc2n1`?
NR2E3 ag-1: 1; DAX1 inh-1: 0; NR2E3 ag-2: 4; DAX1 inh-2: -1; GASC-1 inh: -5; SMARCA2 activ: -3

What do the screens show for `Cc1ccc(OCCSc2ncccn2)c(C)c1`?
DAX1 inh-1: 5.1*; NR2E3 ag-2: -121; DAX1 inh-2: 8.2*; GASC-1 inh: 8; SMARCA2 activ: 0; DAX1 inh confirm: 12*; SF1 AF2mut Luc: 8.2*

Results for Cc1ccc2nc(Cl)c(/C=N/Nc3ccc(C(=O)O)cc3)cc2c1 ?
NR2E3 ag-1: -4; DAX1 inh-1: 0; NR2E3 ag-2: -22; DAX1 inh-2: 11*; GASC-1 inh: 2; SMARCA2 activ: 7; DAX1 inh confirm: 25*; SF1 AF2mut Luc: 8.6*

How did O=S1(=O)CC(N2CCN(CC3CC3)CC2)CN1Cc1ccc(F)cc1 (stereo not given) do in these assays?
NR2E3 ag-2: 8; DAX1 inh-2: 5.9*; SMARCA2 activ: -2; DAX1 inh confirm: 3; SF1 AF2mut Luc: -1

How did COc1ccc(-c2nnc(SCC(=O)/C(C#N)=C(\C)N)o2)cc1 do in these assays?
NR2E3 ag-1: -3; DAX1 inh-1: -1; NR2E3 ag-2: -122; DAX1 inh-2: 4.7*; GASC-1 inh: 1; SMARCA2 activ: 2; DAX1 inh confirm: 13*; SF1 AF2mut Luc: 4.5*

What do the screens show for `Cn1c(NCCN2CCCC2)nc2cc(-c3ccccc3)sc2c1=O`?
NR2E3 ag-2: -13; DAX1 inh-2: 1; SMARCA2 activ: 2

Results for CCn1c(C)cc(C=C2C(=O)c3ccccc3C2=O)c1C ?
DAX1 inh-1: 1; NR2E3 ag-2: -52; DAX1 inh-2: 5.6*; GASC-1 inh: -27; SMARCA2 activ: 7; DAX1 inh confirm: 15*; SF1 AF2mut Luc: 8.0*

Results for O=C(Nc1ccccc1[N+](=O)[O-])NC1CCCCN(Cc2ccc(Cl)cc2)C1=O (stereo not given) ?
DAX1 inh-2: 0; SMARCA2 activ: -3
